Measured values taken from ChEMBL document CHEMBL5705902, “Role of G Protein-Coupled Receptor Kinases 2 and 3 in μ-Opioid Receptor Desensitization and Internalization” (Mol Pharmacol, 2015).
Activity calls are given as the source filed them. No cut-off for these calls is given here.

What was measured:
[1] = target: Beta-2 adrenergic receptor (Bos taurus) (UniProt Q28044); experiment: Inhibition of bovine beta2-adrenoceptor desensitization in HEK293 cell; type: cell-based; conditions: dose 3-30 µM
[2] = target: Tyrosine-protein kinase Lck (Homo sapiens) (UniProt P06239); experiment: Inhibition of human Lck assessed as remaining activity at 1 uM in presence of 32ATP relative to control
Tyrosine-protein kinase Lck (Homo sapiens), sequence (P06239 2-509 limits assumed): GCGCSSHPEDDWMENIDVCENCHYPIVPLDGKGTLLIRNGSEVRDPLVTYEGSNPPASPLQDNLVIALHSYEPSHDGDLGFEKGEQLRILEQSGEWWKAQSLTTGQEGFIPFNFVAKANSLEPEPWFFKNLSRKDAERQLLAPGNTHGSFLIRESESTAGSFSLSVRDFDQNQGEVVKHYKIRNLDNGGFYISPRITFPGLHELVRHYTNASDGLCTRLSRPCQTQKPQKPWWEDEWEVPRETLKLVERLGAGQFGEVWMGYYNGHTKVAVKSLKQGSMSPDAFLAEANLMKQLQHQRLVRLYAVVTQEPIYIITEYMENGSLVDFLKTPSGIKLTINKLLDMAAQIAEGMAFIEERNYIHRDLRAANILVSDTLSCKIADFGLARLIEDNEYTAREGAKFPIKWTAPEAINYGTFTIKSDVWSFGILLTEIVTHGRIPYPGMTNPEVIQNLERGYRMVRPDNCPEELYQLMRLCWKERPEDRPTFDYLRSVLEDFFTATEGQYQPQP
Summary of the method: (§1)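 Express panel of 52 purified human kinases run in vitro. Kinase activity was measured directly by a radioactive filter-binding assay with ³²ATP, at ATP levels at or below each kinase's calculated Km for ATP. The compound was tested at 1 μM. Each assay was run in duplicate, and activity is given as the mean percentage (with S.D.) of activity without inhibitor.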

[3] = target: Mu-type opioid receptor (Rattus norvegicus) (UniProt P33535); experiment: Inhibition of MOPr desensitization in wistar rat LC neuron cells assessed as reduction in the endomorphin-2 induced desensitization at 30 uM incubated for 15 mins before; type: functional, cell-based
Mu-type opioid receptor (Rattus norvegicus), sequence (P33535 whole entry, the tested form may be a part): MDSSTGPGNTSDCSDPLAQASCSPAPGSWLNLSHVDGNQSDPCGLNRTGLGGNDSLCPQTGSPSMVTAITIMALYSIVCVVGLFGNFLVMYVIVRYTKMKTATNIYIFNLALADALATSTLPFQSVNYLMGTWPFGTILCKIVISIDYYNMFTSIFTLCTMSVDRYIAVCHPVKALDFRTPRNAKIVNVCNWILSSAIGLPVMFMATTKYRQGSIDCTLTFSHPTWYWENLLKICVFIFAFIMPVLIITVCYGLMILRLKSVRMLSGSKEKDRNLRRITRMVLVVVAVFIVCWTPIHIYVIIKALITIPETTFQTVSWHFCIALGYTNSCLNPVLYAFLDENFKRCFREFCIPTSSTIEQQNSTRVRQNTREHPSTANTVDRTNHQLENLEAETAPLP
Summary of the method: (§2)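 Whole-cell patch clamp of GIRK currents in locus coeruleus slices from male Wistar rats (5–8 weeks). Inhibitor was given at least 15 min before and during the agonist, all drugs by superfusion. Percent desensitization was taken over 10 min of opioid agonist application. Met-Enk n = 5, endomorphin-2 n = 6; ANOVA.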

[4] = target: Mu-type opioid receptor (Rattus norvegicus) (UniProt P33535); experiment: Inhibition of MOPr desensitization in wistar rat LC neuron cells assessed as reduction in the Met-Enk induced desensitization at 30 uM incubated for 15 mins before in the presence of SP600125; type: functional, cell-based
[5] = target: Dual specificity tyrosine-phosphorylation-regulated kinase 1A (Homo sapiens) (UniProt Q13627); experiment: Inhibition of human DYRK1A assessed as remaining activity at 1 uM in presence of 32ATP relative to control
Summary of the method: (§3)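 Express screen of 52 purified human kinases run as a radioactive filter-binding assay with 32ATP, at 1 μM inhibitor. ATP was at or below each kinase's calculated Km. Activity is given as percent of the activity without inhibitor. Run in duplicate; mean with S.D.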

[6] = target: Mu-type opioid receptor (Rattus norvegicus) (UniProt P33535); experiment: Inhibition of HA-tagged rat MOPr in HEK293 cells assessed as prevention in DAMGO induced MOPr phosphorylation at Thr370 level at 30 uM preincubated for 30 mins by western blot analysis; type: functional, cell-based
[7] = target: Mu-type opioid receptor (Rattus norvegicus) (UniProt P33535); experiment: Inhibition of MOPr desensitization in wistar rat LC neuron cells assessed as Met-Enk response at 3 uM incubated for 15 mins relative to control
[8] = target: Eukaryotic elongation factor 2 kinase (Homo sapiens) (UniProt O00418); experiment: Inhibition of human EF2K assessed as remaining activity at 1 uM in presence of 32ATP relative to control; summary of the method: as §3
Eukaryotic elongation factor 2 kinase (Homo sapiens), sequence (O00418 whole entry): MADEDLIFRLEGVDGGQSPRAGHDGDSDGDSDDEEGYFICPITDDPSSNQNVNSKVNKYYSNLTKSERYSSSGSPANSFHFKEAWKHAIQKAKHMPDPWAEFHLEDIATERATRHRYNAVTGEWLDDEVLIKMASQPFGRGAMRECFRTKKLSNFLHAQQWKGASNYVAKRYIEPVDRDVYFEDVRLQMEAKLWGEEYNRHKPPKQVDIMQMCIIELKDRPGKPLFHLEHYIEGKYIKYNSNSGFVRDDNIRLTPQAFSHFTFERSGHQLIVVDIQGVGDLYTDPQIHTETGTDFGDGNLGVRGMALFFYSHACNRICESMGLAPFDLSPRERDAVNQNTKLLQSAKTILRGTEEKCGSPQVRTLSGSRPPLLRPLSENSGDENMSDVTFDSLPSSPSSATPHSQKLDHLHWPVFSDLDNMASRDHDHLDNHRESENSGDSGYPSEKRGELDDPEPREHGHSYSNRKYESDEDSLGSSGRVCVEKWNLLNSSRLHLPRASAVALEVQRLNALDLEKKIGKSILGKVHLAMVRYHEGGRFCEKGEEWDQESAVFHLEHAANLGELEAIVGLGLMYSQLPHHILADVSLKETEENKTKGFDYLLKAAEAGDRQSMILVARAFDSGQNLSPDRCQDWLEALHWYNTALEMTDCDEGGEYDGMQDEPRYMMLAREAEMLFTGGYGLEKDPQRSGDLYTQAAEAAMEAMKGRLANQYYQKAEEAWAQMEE

[9] = species: Homo sapiens; experiment: Inhibition of human AMPK assessed as remaining activity at 1 uM in presence of 32ATP relative to control; summary of the method: as §3
[10] = target: Ribosomal protein S6 kinase alpha-1 (Homo sapiens) (UniProt Q15418); experiment: Inhibition of human RSK1 assessed as remaining activity at 1 uM in presence of 32ATP relative to control; summary of the method: as §1
Ribosomal protein S6 kinase alpha-1 (Homo sapiens), sequence (Q15418 whole entry): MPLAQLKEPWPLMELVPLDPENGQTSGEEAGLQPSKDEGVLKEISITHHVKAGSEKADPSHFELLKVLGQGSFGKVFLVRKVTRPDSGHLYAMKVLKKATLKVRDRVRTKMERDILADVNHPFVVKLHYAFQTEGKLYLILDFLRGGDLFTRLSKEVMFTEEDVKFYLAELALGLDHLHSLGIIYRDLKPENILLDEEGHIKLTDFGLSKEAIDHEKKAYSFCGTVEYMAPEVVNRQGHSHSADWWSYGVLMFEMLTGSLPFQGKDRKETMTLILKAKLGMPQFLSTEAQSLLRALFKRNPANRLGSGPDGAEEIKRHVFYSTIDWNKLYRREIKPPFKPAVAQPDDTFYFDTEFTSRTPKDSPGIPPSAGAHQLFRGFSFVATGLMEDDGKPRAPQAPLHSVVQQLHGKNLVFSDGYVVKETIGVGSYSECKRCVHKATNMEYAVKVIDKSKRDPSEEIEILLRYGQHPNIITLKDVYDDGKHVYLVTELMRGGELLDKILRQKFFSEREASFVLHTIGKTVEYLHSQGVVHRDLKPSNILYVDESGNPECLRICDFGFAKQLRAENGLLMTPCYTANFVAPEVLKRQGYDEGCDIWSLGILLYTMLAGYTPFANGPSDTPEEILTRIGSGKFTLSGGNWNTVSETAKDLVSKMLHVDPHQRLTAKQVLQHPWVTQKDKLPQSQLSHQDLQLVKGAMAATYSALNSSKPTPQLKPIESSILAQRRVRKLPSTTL

[11] = target: Mu-type opioid receptor (Rattus norvegicus) (UniProt P33535); experiment: Inhibition of HA-tagged rat MOPr stably expressing in HEK293 cells assessed as increase in DAMGO-induced Elk1 phosphorylation level at 30 uM preincubated for 30 mins by westernblot analysis; type: functional, cell-based
Summary of the method: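 HA-MOPr HEK 293 cells were serum-starved 24 h and pretreated with inhibitor (30 μM) for 30 min, then given DAMGO 10 μM for 5 min.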

[12] = target: Mu-type opioid receptor (Rattus norvegicus) (UniProt P33535); experiment: Inhibition of MOPr desensitization in wistar rat LC neuron cells assessed as reduction in the morphine induced desensitization at 30 uM incubated for 15 mins; type: functional, cell-based
[13] = target: Mu-type opioid receptor (Rattus norvegicus) (UniProt P33535); experiment: Inhibition of MOPr desensitization in wistar rat LC neuron cells assessed as reduction in the Met-Enk induced desensitization at 30 uM incubated for 15 mins before in the presence of amlexanox; type: functional, cell-based
[14] = target: Serine/threonine-protein kinase pim-1 (Homo sapiens) (UniProt P11309); experiment: Inhibition of human PIM1 assessed as remaining activity at 1 uM in presence of 32ATP relative to control; summary of the method: as §1
[15] = target: Mu-type opioid receptor (Rattus norvegicus) (UniProt P33535); experiment: Inhibition of MOPr desensitization in wistar rat LC neuron cells assessed as reduction in the Met-Enk induced desensitization incubated for 15 mins before; type: functional, cell-based; conditions: dose 3-30 µM; summary of the method: as §2
[16] = target: G protein-coupled receptor kinase 3 (Homo sapiens, UniProt P35626); experiment: Inhibition of human GRK3 in the presence of ATP
[17] = target: Protein kinase C alpha type (Homo sapiens) (UniProt P17252); experiment: Inhibition of human PKCalpha assessed as remaining activity at 1 uM in presence of 32ATP relative to control; summary of the method: as §1
[18] = target: Mitogen-activated protein kinase kinase kinase 7 (Homo sapiens) (UniProt O43318); experiment: Inhibition of human TAK1 assessed as remaining activity at 1 uM in presence of 32ATP relative to control; summary of the method: as §1
Mitogen-activated protein kinase kinase kinase 7 (Homo sapiens), sequence (O43318 whole entry): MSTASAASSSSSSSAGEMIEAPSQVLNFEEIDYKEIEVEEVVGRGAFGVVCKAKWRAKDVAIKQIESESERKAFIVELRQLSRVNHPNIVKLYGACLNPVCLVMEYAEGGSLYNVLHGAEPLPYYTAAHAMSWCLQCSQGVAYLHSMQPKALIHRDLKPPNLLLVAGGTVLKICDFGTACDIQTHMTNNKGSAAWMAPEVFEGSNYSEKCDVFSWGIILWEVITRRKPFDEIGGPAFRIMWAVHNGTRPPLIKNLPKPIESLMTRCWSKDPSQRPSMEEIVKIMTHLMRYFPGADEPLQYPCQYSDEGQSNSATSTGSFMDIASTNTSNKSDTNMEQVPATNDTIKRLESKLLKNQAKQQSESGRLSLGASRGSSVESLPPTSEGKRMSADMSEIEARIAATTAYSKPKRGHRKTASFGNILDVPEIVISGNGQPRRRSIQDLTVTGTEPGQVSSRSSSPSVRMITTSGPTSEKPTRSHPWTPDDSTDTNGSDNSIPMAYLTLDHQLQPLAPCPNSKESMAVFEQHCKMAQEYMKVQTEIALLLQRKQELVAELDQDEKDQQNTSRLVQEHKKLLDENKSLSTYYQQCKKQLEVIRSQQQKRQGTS

[19] = target: Casein kinase 2 (Homo sapiens) (UniProt P67870+P68400+P19784+Q8NEV1); experiment: Inhibition of human CK2 assessed as remaining activity at 1 uM in presence of 32ATP relative to control; type: protein assay; summary of the method: as §3
[20] = target: Rho-associated protein kinase 2 (Homo sapiens) (UniProt O75116); experiment: Inhibition of human ROCK 2 assessed as remaining activity at 1 uM in presence of 32ATP relative to control; summary of the method: as §1
[21] = target: Casein kinase I isoform delta (Homo sapiens) (UniProt P48730); experiment: Inhibition of human CK1delta assessed as remaining activity at 1 uM in presence of 32ATP relative to control; summary of the method: as §3
Casein kinase I isoform delta (Homo sapiens), sequence (P48730 whole entry, looked up, canonical isoform): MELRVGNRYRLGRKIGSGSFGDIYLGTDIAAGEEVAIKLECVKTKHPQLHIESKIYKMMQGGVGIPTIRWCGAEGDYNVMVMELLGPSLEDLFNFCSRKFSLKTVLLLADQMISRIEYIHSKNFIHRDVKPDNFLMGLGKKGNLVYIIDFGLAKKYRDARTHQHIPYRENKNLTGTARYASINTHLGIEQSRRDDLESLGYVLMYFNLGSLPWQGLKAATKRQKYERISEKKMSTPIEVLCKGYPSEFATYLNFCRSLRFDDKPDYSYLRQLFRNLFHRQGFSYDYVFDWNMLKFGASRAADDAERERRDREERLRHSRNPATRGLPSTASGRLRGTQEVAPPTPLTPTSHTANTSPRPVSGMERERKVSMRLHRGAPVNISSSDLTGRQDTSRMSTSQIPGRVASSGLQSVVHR

[22] = target: Mu-type opioid receptor (Rattus norvegicus) (UniProt P33535); experiment: Inhibition of MOPr desensitization in wistar rat LC neuron cells assessed as reduction in the DAMGO induced desensitization at 3 to 100 uM incubated for 15 mins before; type: functional, cell-based; conditions: dose 3-100 µM
Summary of the method: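 Rat LC neurons (Wistar, 5–8 weeks) were recorded by whole-cell patch clamp. DAMGO 10 μM was superfused for 12 min to desensitize, then the maximal morphine 30 μM response was measured at plateau. Inhibitor was superfused beforehand; n = 4; ANOVA.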

[23] = target: Myosin light chain kinase, smooth muscle (Homo sapiens) (UniProt Q15746); experiment: Inhibition of human SmMLCK assessed as remaining activity at 1 uM in presence of 32ATP relative to control; summary of the method: as §1
[24] = target: Serine/threonine-protein kinase D1 (Homo sapiens) (UniProt Q15139); experiment: Inhibition of human PKD1 assessed as remaining activity at 1 uM in presence of 32ATP relative to control; summary of the method: as §1
[25] = target: Mitogen-activated protein kinase 3 (Homo sapiens) (UniProt P27361); experiment: Inhibition of human ERK1 assessed as remaining activity at 1 uM in presence of 32ATP relative to control; summary of the method: as §1
Mitogen-activated protein kinase 3 (Homo sapiens), sequence (P27361 whole entry): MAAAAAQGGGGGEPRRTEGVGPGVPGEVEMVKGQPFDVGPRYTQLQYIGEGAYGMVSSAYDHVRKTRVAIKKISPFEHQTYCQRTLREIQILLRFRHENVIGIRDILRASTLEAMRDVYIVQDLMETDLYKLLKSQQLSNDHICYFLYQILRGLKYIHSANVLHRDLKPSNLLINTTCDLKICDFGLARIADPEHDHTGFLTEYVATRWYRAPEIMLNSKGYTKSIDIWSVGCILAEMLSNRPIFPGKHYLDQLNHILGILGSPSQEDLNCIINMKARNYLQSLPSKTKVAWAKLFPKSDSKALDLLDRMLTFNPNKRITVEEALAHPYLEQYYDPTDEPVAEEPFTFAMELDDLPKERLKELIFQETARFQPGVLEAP

[26] = target: c-Jun N-terminal kinase, JNK (Homo sapiens) (UniProt P45983+P53779+P45984); experiment: Inhibition of JNK (unknown origin) at 1 uM in presence of 32ATP relative to control; type: protein assay; summary of the method: as §3
[27] = target: Serine/threonine-protein kinase STK11 (Homo sapiens) (UniProt Q15831); experiment: Inhibition of human LKB1 assessed as remaining activity at 1 uM in presence of 32ATP relative to control; summary of the method: as §1
Serine/threonine-protein kinase STK11 (Homo sapiens), sequence (Q15831 whole entry): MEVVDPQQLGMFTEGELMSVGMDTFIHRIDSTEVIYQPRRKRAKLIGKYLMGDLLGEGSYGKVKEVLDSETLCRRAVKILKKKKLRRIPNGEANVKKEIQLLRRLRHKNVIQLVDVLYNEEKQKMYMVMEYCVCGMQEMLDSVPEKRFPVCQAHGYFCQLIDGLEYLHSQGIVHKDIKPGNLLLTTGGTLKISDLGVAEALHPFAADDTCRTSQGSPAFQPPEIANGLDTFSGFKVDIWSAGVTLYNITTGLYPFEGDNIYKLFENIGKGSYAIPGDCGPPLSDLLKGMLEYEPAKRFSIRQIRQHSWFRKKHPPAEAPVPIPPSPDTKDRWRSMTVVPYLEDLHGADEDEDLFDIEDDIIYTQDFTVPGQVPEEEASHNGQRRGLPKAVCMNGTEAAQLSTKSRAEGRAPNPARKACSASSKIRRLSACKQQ

Structure (SMILES): Cn1c(CNc2cccc(C(=O)NCc3ccccc3C(F)(F)F)c2)nnc1-c1ccncc1
- inhibition [1]: Dose-Dependent Effect
- Activity [2]: 94%
- inhibition [3]: Active
- inhibition [4]: inactive
- Activity [5]: 112%
- inhibition [6]: Active
- Met-Enk (600 nM) response, % of initial [7]: 94%
- Activity [8]: 103%
- Activity [9]: 82%
- Activity [10]: 48%
- inhibition [11]: inactive
- inhibition [12]: Active
- inhibition [13]: inactive
- Activity [14]: 107%
- inhibition [15]: Dose-Dependent Effect
- IC50 [16]: 290 nM
- Activity [17]: 96%
- Activity [18]: 113%
- Activity [19]: 106%
- Activity [20]: 53%
- Activity [21]: 86%
- inhibition [22]: Active
- Activity [23]: 89%
- Activity [24]: 65%
- Activity [25]: 83%
- inhibition [26]: < 20%
- Activity [27]: 91%
